Results from ChEMBL document CHEMBL1152279 (J Med Chem, 2008).

Tests used:
[1] = biological target: T1, Histamine H2 receptor (Cavia porcellus, UniProt P47747); test: Agonist activity at histamine H2 receptor in guinea pig spontaneously beating right atrium assessed as positive chronotropic activity; type: functional, tissue-based, Cardiac atrium
[2] = biological target: Histamine H2 receptor (Cavia porcellus) (UniProt P47747); test: Agonist activity at histamine H2 receptor in guinea pig spontaneously beating right atrium assessed as positive chronotropic activity relative to histamine; type: functional, tissue-based; details: Cardiac atrium
Sequence of Histamine H2 receptor (Cavia porcellus) (P47747 whole entry, the tested form may be a part): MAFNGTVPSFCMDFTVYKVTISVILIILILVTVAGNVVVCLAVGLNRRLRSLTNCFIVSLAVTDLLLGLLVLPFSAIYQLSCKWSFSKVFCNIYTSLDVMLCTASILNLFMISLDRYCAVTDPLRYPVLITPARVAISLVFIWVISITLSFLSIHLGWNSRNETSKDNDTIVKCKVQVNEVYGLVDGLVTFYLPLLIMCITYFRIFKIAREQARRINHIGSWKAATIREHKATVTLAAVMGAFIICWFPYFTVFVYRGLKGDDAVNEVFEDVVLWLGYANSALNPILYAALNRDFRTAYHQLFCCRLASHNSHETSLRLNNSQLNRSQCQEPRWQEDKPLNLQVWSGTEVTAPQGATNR

[3] = biological target: Histamine H1 receptor (Homo sapiens) (UniProt P35367); test: Antagonist activity at histamine H1 receptor in human U373 MG cells assessed as inhibition of histamine-induced intracellular calcium level preincubated for 15 mins prior to histamine challenge; type: functional, cell-based; details: U-373MG ATCC
Sequence of Histamine H1 receptor (Homo sapiens) (P35367 whole entry, the tested form may be a part): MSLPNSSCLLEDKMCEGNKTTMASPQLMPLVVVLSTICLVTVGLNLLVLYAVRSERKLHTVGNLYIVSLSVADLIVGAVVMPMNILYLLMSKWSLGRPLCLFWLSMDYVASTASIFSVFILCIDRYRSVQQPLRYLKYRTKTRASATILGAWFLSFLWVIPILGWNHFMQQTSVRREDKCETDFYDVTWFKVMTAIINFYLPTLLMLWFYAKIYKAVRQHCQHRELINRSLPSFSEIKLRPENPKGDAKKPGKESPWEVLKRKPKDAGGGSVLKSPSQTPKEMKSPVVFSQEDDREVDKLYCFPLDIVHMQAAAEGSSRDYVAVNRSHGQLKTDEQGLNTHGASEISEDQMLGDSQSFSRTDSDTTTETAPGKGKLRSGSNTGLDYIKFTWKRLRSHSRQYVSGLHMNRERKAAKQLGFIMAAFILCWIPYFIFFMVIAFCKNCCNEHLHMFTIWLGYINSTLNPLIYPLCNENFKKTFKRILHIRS
Outline: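 U373-MG human cells expressing H1R, calcium assay. […] KB was derived from IC50 by the Cheng-Prusoff equation. Values are the mean of two experiments.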

[4] = biological target: Histamine H1 receptor (Cavia porcellus) (UniProt P31389); test: Antagonist activity at histamine H1 receptor in guinea pig ileum assessed as […]
Sequence of Histamine H1 receptor (Cavia porcellus) (P31389 whole entry): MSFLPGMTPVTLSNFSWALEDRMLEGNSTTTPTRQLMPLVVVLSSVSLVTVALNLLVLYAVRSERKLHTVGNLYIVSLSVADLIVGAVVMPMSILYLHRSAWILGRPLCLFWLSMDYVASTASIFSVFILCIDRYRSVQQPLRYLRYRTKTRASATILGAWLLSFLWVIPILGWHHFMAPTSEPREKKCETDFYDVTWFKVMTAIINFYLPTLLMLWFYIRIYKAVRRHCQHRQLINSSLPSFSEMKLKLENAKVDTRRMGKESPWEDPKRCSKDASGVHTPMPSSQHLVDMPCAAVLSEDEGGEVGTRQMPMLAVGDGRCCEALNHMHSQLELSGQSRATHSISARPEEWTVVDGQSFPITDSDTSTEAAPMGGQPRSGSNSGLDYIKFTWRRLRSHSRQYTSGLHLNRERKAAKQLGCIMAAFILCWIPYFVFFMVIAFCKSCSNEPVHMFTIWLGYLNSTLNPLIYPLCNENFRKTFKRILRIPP

[5] = biological target: Histamine H1 receptor (Cavia porcellus, UniProt P31389); test: Antagonist activity at histamine H1 receptor in guinea pig ileum assessed as inhibition of histamine-induced […]; type: functional, tissue-based; details: for Kb: read-out: pA2 (converted)
Sequence of Histamine H1 receptor (P31389 whole entry, the tested form may be a part): as the sequence (P31389 whole entry) above

[6] = biological target: Histamine H2 receptor (Cavia porcellus) (UniProt P47747); test: Activity at guinea pig recombinant histamine H2 receptor-Gsalpha fusion protein expressed in Sf9 cells by steady-state GTPase activity assay relative to histamine
Outline: (§1)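 Membranes from Sf9 insect cells expressing the receptor construct named in each line: hH1R with RGS4, hH2R-GsR or gpH2R-GsR fusion, hH3R with GRi, Gβ1γ2 and RGS4, or hH4R-RGS19 fusion with GRi2 and Gβ1γ2. […] Values are mean ± SEM.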

[7] = biological target: T2, Histamine H3 receptor (Homo sapiens, UniProt Q9Y5N1); test: Activity at human recombinant histamine H3 receptor expressed in Sf9 cells coexpressing Galphai2, G-beta-1-gamma-2 and RGS4 by steady-state GTPase activity assay relative to histamine; outline: as §1
T2 sequence (Q9Y5N1 whole entry): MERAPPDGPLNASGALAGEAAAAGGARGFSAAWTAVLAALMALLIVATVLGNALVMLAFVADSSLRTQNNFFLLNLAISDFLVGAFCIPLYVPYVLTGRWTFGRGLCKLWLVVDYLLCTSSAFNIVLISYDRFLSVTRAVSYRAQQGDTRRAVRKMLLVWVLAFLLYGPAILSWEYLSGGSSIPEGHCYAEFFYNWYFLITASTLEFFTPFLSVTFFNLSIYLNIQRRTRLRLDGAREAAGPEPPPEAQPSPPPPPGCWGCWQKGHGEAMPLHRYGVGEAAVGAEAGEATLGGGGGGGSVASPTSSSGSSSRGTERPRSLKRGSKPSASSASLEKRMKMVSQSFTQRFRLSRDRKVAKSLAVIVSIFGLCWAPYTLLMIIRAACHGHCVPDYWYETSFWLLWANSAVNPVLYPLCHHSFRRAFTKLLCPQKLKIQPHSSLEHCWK

[8] = biological target: Histamine H1 receptor (Homo sapiens) (UniProt P35367); test: Activity at human recombinant histamine H1 receptor expressed in Sf9 cells coexpressing RGS4 by steady-state GTPase activity assay relative to histamine; outline: as §1
[9] = biological target: T3, Histamine H2 receptor (Homo sapiens, UniProt P25021); test: Activity at human recombinant histamine H2 receptor-Gsalpha fusion protein expressed in Sf9 cells by steady-state GTPase activity assay relative to histamine; outline: as §1
T3 sequence (P25021 whole entry, the tested form may be a part): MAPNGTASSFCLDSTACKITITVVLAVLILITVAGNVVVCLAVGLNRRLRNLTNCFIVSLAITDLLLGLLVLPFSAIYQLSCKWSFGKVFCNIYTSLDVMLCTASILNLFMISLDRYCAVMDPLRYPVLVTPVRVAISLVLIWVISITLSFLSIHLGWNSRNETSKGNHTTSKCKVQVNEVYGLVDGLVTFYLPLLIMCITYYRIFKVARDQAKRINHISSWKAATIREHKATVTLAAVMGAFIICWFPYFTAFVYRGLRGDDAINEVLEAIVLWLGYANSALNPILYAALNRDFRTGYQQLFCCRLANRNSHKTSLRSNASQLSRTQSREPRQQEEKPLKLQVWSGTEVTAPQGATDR

[10] = Terminal half life in nude mouse plasma; type: ADME, organism-based; details: read-out: beta t1/2
[11] = biological target: T3, Histamine H2 receptor; test: Activity at human recombinant histamine H2 receptor-Gsalpha fusion protein expressed in Sf9 cells by steady-state GTPase activity assay
Outline: (§2)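 Membranes from Sf9 insect cells expressing the receptor construct named in each line: hH1R with RGS4, hH2R-GsR or gpH2R-GsR fusion, hH3R with GRi, Gβ1γ2 and RGS4, or hH4R-RGS19 fusion with GRi2 and Gβ1γ2. Values are mean ± SEM.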

[12] = biological target: T1, Histamine H2 receptor; test: Activity at guinea pig recombinant histamine H2 receptor-Gsalpha fusion protein expressed in Sf9 cells by steady-state GTPase activity assay; outline: as §2
[13] = biological target: Histamine H4 receptor (Homo sapiens, UniProt Q9H3N8); test: Activity at human recombinant histamine H4 receptor-RGS19 fusion protein expressed in Sf9 cells coexpressing Galphai2 and G-beta-1-gamma-2 by steady-state GTPase activity assay
[14] = biological target: T2, Histamine H3 receptor; test: Activity at human recombinant histamine H3 receptor expressed in Sf9 cells coexpressing Galphai, G-beta-1-gamma-2 and RGS4 by steady-state GTPase activity assay; outline: as §1
[15] = Dissociation constant, pKa of the compound; type: physicochemical

T1 sequence (P47747 whole entry): as the sequence (P47747 whole entry, the tested form may be a part) above

EC50 [1] [nM]	Activity [2] [%]	Emax [2] [%]	Kb [3] [nM]	Kb [5] [nM]	Structure (SMILES)	other results
204	490	76	1400	–	N=C(NCCCc1c[nH]cn1)NC(=O)CC(c1ccc(F)cc1)c1ccc(F)cc1	pD'2 [4]: 5.95
309	–	–	–	–	NC(=NCCCc1cnc[nH]1)NC(=O)CC(c1ccc(Cl)cc1)c1ccc(Cl)cc1	–
166	607	97	9200	2140	N=C(NCCCc1c[nH]cn1)NC(=O)CCc1ccccc1	–
–	2630	99	2100	–	CC(CC(=O)NC(=N)NCCCc1c[nH]cn1)c1cccs1 (stereo unspecified)	Activity [6]: 5710%; Efficacy [6]: 1.05; Activity [7]: 1530%; Efficacy [7]: 0.29; Activity [8]: 1.8%; Activity [9]: 1160%; Efficacy [9]: 0.97
56.2	1780	94	7100	1820	N=C(NCCCc1c[nH]cn1)NC(=O)CCCc1ccccc1	–
50.1	2000	90	4600	4680	N=C(NCCCc1c[nH]cn1)NC(=O)CC(c1ccc(F)c(F)c1)c1nccs1 (stereo unspecified)	half-life [10]: 28 min
646	154	64	8700	9770	N=C(NCCc1c[nH]cn1)NC(=O)CC(c1ccccc1)c1ccccc1	pD'2 [4]: 4.55
9.77	–	–	–	–	NC(=NCCC(c1ccc(F)cc1)c1ccccn1)NCCCc1cnc[nH]1 (stereo unspecified) [ARPROMIDINE]	–
–	10200	100	–	–	N=C(NCCCc1c[nH]cn1)NCCC(c1ccc(F)cc1)c1ccccn1 (stereo unspecified)	–
20	5000	100	–	3390	Cc1[nH]cnc1CSCCNC(=N)NCCCc1c[nH]cn1 [IMPROMIDINE]	–
3630	–	–	–	> 10000	CC(C(=O)NC(N)=NCCCc1cnc[nH]1)c1ccccc1 (stereo unspecified)	–
28.2	–	–	–	741	NC(=NCCCc1cnc[nH]1)NC(=O)CC(c1ccccc1)c1ccccc1	EC50 [11]: 78 nM; EC50 [12]: 6 nM; EC50 [13]: 8.6 nM
–	2090	102	6000	–	N=C(NCCCc1c[nH]cn1)NC(=O)C1CCCCC1	–
–	95	69	4000	–	N=C(NCCCc1c[nH]cn1)NC(=O)C(c1ccccc1)c1ccccc1	–
–	2590	91	11100	–	CC(CC(=O)NC(=N)NCCCc1c[nH]cn1)c1nccs1 (stereo unspecified)	–
–	729	86	8800	–	CC(C(=O)NC(=N)NCCCc1c[nH]cn1)C1CCCCC1 (stereo unspecified)	–
38	–	–	–	–	CC(CC(=O)NC(N)=NCCCc1cnc[nH]1)c1cccs1 (stereo unspecified)	EC50 [14]: 1.64 nM; EC50 [11]: 109 nM; EC50 [12]: 21 nM; EC50 [13]: 6.3 nM
61.7	–	–	–	6170	NC(=NCCCc1cnc[nH]1)NC(=O)CCC1CCCCC1	–
–	1610	98	1600	–	N=C(NCCCc1c[nH]cn1)NC(=O)CCC1CCCCC1	–
47.9	–	–	–	5130	NC(=NCCCc1cnc[nH]1)NC(=O)C1CCCCC1	–
398	251	54	2900	–	N=C(NCCCc1c[nH]cn1)NC(=O)CC(c1ccc(F)c(F)c1)c1nccn1Cc1ccccc1 (stereo unspecified)	–
97.7	–	–	–	–	NC(=NCCCc1cnc[nH]1)NC(=O)CC(c1ccc(F)c(F)c1)c1ncc[nH]1 (stereo unspecified)	–
776	–	–	–	–	NC(=NCCCc1cnc[nH]1)NC(=O)CC(c1ccc(Br)cc1)c1ccc(Br)cc1	–
–	2930	100	5200	–	N=C(NCCCc1c[nH]cn1)NC(=O)CC(c1ccc(F)cc1)c1ccccn1 (stereo unspecified)	–
100	–	–	–	2450	NC(=NCCCc1cnc[nH]1)NC(=O)CC1CCCCC1	–
372	269	89	1100	741	N=C(NCCCc1c[nH]cn1)NC(=O)CCCC1CCCCC1	–

EC50 [1] [nM]	Activity [2] [%]	Emax [2] [%]	Kb [3] [nM]	Kb [5] [nM]	Structure (SMILES)	other results
38	–	–	–	4680	NC(=NCCCc1cnc[nH]1)NC(=O)CC(c1ccccc1)c1nccs1 (stereo unspecified)	EC50 [11]: 120 nM; EC50 [12]: 14 nM; EC50 [13]: 66.3 nM
138	–	–	–	2340	CC(C(=O)NC(N)=NCCCc1cnc[nH]1)C1CCCCC1 (stereo unspecified)	–
–	1000	95	4300	–	N=C(NCCCc1c[nH]cn1)NC(=O)CC1CCCCC1	–
–	2630	100	6800	–	N=C(NCCCc1c[nH]cn1)NC(=O)CC(c1ccccc1)c1nccs1 (stereo unspecified)	Activity [6]: 8570%; Efficacy [6]: 0.94; Kb [14]: 113 nM; Activity [8]: 1%; Activity [9]: 1000%; Efficacy [9]: 0.8
–	1030	100	6200	–	N=C(NCCCc1c[nH]cn1)NC(=O)CC(c1ccc(F)c(F)c1)c1ncc[nH]1 (stereo unspecified)	–
15.8	–	–	–	1350	CC(CC(=O)NC(N)=NCCCc1cnc[nH]1)c1ccccc1 (stereo unspecified)	EC50 [14]: 2.45 nM; half-life [10]: 67 min; EC50 [11]: 67 nM; EC50 [12]: 12 nM; EC50 [13]: 15.3 nM
–	28	88	8800	–	CC(C(=O)NC(=N)NCCCc1c[nH]cn1)c1ccccc1 (stereo unspecified)	–
53.7	–	–	–	–	NC(=NCCCc1cnc[nH]1)NC(=O)CC(c1ccccc1)c1ccc(F)c(F)c1 (stereo unspecified)	–
–	–	–	–	–	CC(=O)NC(=N)N	pKa [15]: 7.6
468	211	86	–	562	N=C(NCCCc1c[nH]cn1)NC(=O)CCCCc1ccccc1	–
–	320	60	–	–	N=C(NCCCc1c[nH]cn1)NC(=O)CC(c1ccc(Cl)cc1)c1ccc(Cl)cc1	–
67.6	–	–	–	2190	CC(CC(=O)NC(N)=NCCCc1cnc[nH]1)C1CCCCC1 (stereo unspecified)	–
51.3	1960	97	4900	11200	N=C(NCCCc1c[nH]cn1)NC(=O)CC(c1ccccc1)c1ccccn1 (stereo unspecified)	–
30.9	–	–	–	4270	Cc1nc[nH]c1CSCC(=O)NC(N)=NCCCc1cnc[nH]1	–
–	1470	101	140	–	CC(CC(=O)NC(=N)NCCCc1c[nH]cn1)C1CCCCC1 (stereo unspecified)	–
–	130	60	–	–	N=C(NCCCc1c[nH]cn1)NC(=O)CC(c1ccc(Br)cc1)c1ccc(Br)cc1	–
38.9	–	–	–	–	CC(CC(=O)NC(N)=NCCCc1cnc[nH]1)c1nccs1 (stereo unspecified)	–
–	6350	99	3000	–	CC(CC(=O)/N=C(\N)NCCCc1c[nH]cn1)c1ccccc1 (stereo unspecified)	Activity [6]: 10000%; Efficacy [6]: 1.03; Activity [7]: 1024%; Efficacy [7]: 0.24; Activity [8]: 1.3%; Efficacy [8]: 0.35; Activity [9]: 1800%; Efficacy [9]: 0.87
33.9	–	–	–	3720	NC(=NCCCc1cnc[nH]1)NC(=O)CC(c1ccc(F)cc1)c1ccccn1 (stereo unspecified)	–
1050	–	–	–	–	NC(=NCCCc1cnc[nH]1)NC(=O)C(c1ccccc1)c1ccccc1	–
–	3200	101	8500	–	Cc1[nH]cnc1CSCC(=O)NC(=N)NCCCc1c[nH]cn1	–
38	2610	98	7400	–	CC(CC(=O)NC(=N)NCCCc1c[nH]cn1)c1ccccn1 (stereo unspecified)	–
–	1850	81	1200	–	N=C(NCCCc1c[nH]cn1)NC(=O)CC(c1ccccc1)c1ccc(F)c(F)c1 (stereo unspecified)	pD'2 [4]: 6.06
–	3530	85	–	–	N=C(NCCCc1c[nH]cn1)NC(=O)CC(c1ccccc1)c1ccccc1	Activity [6]: 19000%; Efficacy [6]: 0.93; Kb [14]: 17.1 nM; Activity [8]: 6.4%; Efficacy [8]: 0.19; Activity [9]: 1500%; Efficacy [9]: 0.69; pD'2 [4]: 5.2
55	1830	95	–	–	N=C(NCCCc1c[nH]cn1)NC(=O)CC(c1ccccc1)c1ccc(F)cc1 (stereo unspecified)	pD'2 [4]: 5.39

Structure (SMILES)	EC50 [1] [nM]	Activity [2] [%]	Emax [2] [%]	Kb [3] [nM]	Kb [5] [nM]	other results
NC(=NCCCc1cnc[nH]1)NC(=O)Cc1ccccc1	182	–	–	–	575	–
N=C(NCCCc1c[nH]cn1)NC(=O)c1ccccc1	1170	86	89	15800	–	pA2 [5]: > 5
N=C(NCCCc1c[nH]cn1)NC(=O)Cc1ccccc1	–	546	97	2800	–	–
